Hits are enriched below; roughly 1.6% of the tested compounds scored in any of these assays.
HDAC3 inh: human HDAC3 inhibition; inhibition, % at 8.3 µM; O15379; recombinant HDAC3, fluorogenic peptide/trypsin coupled, fluorescence; 320,000 compounds, 0.15% hits; AID 2718; in the data active means inhibition above about 26%, passing the limit was not always enough
LANA-H2A inh: blocks KSHV LANA binding to histone H2A/H2B; Q9QR71; inhibition, % (test concentration not listed); 320,000 compounds, 0.6% hits; AID 2629; cell-free LANA-H2A/H2B peptide, fluorescence polarization; in the data active means inhibition mostly above about 10%, no sharp cut-off; inactive means mostly below about 6.7%
Arr AP2 block: human beta-arrestin and AP2 interaction inhibition; FITC-arrestin peptide / GST-AP2 beads, flow cytometry; AP2 beta2 appendage carries R879A mutation; inhibition, % at 10 µM; 340,000 compounds, 0.31% hits; AID 504490;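 active means inhibition above a set limit, near 3 SD of compounds lacking own fluorescence, cut at about 54% in these data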;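 further: plate controls were DMSO wells for no effect and 5 µM unlabelled arrestin peptide for full effect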
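System: GST-AP2 R879A bound to glutathione beads, E. coli-expressed. Also added: 50 nM FITC-arrestin peptide. Schedule: compound with beads 12 min RT, then probe 1 h RT. Signal: bead flow cytometry, FITC channel. Read-out basis: percent response.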
T cell HTS: T cell immune modulation candidate; response (vesicle binding), % at 7 µM; 2C CD8+ T cell-vesicle binding, flow cytometry; active compounds read low; 330,000 compounds, 0.068% hits; AID 2052;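 active means response, share of CD8 T cells binding vesicles, and their 90th percentile fluorescence all below set limits, cut at about 80% in these data, passing the limit was not always enough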;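 further: values below 100% mean blocked vesicle binding to the CD8+ T cells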
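Read-out – percent CD8+ FL2 mean versus row control · System – murine 2C transgenic CD8+ T lymphocytes · Times – 1.5 h cell–vesicle binding at 37 °C, then 20 min icy labelling · Control set – naked vesicles low, QL9 vesicles with vehicle high · Detection – cytometric PE anti-B7-1 and Alexa647 anti-CD8 signals after 1% paraformaldehyde fixation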
DSG3 Ab inh: human desmoglein-3 autoantibody binding inhibition; P32926; DSG3-coupled beads, scFv-anti-DSG3-GFP binding, flow cytometry; active compounds read low; binding (percent of control), % at 10 µM; 310,000 compounds, 0.48% hits;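 active means binding more than 3 SD below its plate's average and above zero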;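 further: hits lower antibody fragment binding to DSG3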
Target sequence (P32926 whole entry, looked up, the tested form may be a part): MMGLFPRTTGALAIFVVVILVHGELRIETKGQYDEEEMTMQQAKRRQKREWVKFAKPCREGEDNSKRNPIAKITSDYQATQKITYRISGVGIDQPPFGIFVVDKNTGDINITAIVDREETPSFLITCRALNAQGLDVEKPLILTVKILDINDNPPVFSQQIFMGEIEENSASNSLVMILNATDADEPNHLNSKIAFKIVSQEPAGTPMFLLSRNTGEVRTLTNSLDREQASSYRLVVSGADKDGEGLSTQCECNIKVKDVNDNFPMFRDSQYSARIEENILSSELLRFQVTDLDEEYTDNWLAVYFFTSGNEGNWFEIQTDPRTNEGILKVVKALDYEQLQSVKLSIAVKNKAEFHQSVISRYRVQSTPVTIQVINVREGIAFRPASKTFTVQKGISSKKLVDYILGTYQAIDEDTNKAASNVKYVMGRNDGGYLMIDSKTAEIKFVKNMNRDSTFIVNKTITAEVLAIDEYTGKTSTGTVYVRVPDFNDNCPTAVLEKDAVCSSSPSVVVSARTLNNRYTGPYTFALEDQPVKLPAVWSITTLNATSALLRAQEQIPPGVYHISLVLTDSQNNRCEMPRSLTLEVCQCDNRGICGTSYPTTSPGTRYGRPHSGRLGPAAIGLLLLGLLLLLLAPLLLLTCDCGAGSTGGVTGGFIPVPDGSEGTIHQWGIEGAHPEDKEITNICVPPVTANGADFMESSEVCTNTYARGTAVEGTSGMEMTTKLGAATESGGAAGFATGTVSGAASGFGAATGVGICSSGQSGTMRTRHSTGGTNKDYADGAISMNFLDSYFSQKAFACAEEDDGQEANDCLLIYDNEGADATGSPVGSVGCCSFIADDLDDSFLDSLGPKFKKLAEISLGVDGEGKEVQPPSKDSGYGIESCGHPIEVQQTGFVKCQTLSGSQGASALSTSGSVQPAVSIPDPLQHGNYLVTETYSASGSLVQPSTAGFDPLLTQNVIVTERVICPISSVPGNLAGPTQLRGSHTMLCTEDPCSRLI
JMJD2C inh: blocks human GASC-1 demethylase activity; Q9H3R0; GST-JMJD2C(1-420) H3K9me3 demethylation, DELFIA europium; inhibition, % at 2.35 µM; 330,000 compounds, 0.069% hits;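 active means more than half of a compound's replicate wells show inhibition beyond 50%, single wells judged on their own value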;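 further: signal counts dimethyl H3K9 product captured on neutravidin plate; 0% = median of DMSO wells and 100% = 0.3 times that DMSO median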
Arr AP2 CP1: human beta-arrestin and AP2 interaction inhibition, cherry pick; shares compounds with Arr AP2 block; AID 504908; GST-AP2 beads, FITC arrestin peptide binding, flow cytometry; GST-fused beta2-adaptin appendage, R879A mutant; inhibition, % at 10 µM; 1,300 compounds, 2% hits;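 active means inhibition above a set limit, roughly 3 SD of non-fluorescent compound noise, cut at about 38% in these data; inactive means inhibition at or below that limit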;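 further: loss of bead fluorescence from 50 nM FITC arrestin peptide bound to appendage; 0% = negative control wells and 100% = excess unlabelled arrestin peptide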
GST-FITC bead: GST-GSH bead binding interference, counter-screen | shares compounds with Arr AP2 block | GST-fluorescein binding to GSH beads, fluorescence | inhibition, % at 10 µM | 1,300 compounds, 2% hits | AID 588338;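 active means inhibition above 50%, about 3 SD of the inhibition seen with non-fluorescent compounds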;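 further: fluorescein maleimide labelled GST captured on 4 micron glutathione beads; higher means more loss of bead fluorescence from quenching or blocked binding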
* marks the source's active call; other numbers are inactive results; i = inactive; · = not tested or not shown.

SMILES	HDAC3 inh	LANA-H2A inh	Arr AP2 block	T cell HTS	DSG3 Ab inh	JMJD2C inh	Arr AP2 CP1	GST-FITC bead
Cc1ccc(/C=C(\C#N)C(=O)NC(C)c2ccccc2)o1 (stereo not drawn)	8	1	-16	103	101	-17	·	·
CCOC(=O)C1=CC[C@H]2c3c(c4ccc(OC)cc4n3C)C(=O)C1N2S(=O)(=O)c1ccc(C)cc1	2	7	58*	407	92	4	12	-4
CNC(=O)C1CCN(S(=O)(=O)c2c(C)noc2/C=C/N(C)C)CC1	13	1	-17	800	96	2	·	·
COc1cccc(/C=N/NC(=O)COc2cccc3cccnc23)c1O	-6	-1	60*	225	105	32	-11	-1
CCOC(=O)C1CCCN(C(=O)CN2C(=O)NC(C)(c3ccc4ccccc4c3)C2=O)C1 (stereo not drawn)	4	6	-12	422	102	-1	·	·
CN(CC(=O)OCC(=O)NCc1ccccc1)S(=O)(=O)c1ccc(Cl)cc1	0	-1	40	168	96	-1	·	·
COc1ccc(C(=O)c2sc(Nc3ccccc3)nc2C)cc1	-3	-7	14	160	99	-13	·	·
CC(C)CN(C(=O)c1ccc(S(=O)(=O)N2CCCC2)cc1)C1CCS(=O)(=O)C1 (stereo not drawn)	-9	0	55*	322	99	22	8	-8
O=C(/C=C/c1ccccc1)NC(=S)Nc1ccccc1	14	-7	6	178	99	-4	·	·
CC(C)CC(=O)Nc1ccc2oc(-c3cccnc3)nc2c1	-70	15	-1	179	97	-3	·	·
COC(=O)[C@H](CO)N1C(=O)[C@@H]2[C@H](C1=O)C1C=C[C@H]2C1	·	·	33	·	100	·	·	·
Cc1ccc(SCC(=O)NC(=O)NC2CCCC2)c(C)c1	·	·	64*	·	114	·	-4	-6
CC(=O)N1c2ccc(S(=O)(=O)N(C)CC(=O)NC(C)c3ccccc3)cc2CC1C (stereo not drawn)	-4	-1	29	374	91	-8	·	·
Cc1nn2c(=O)[nH]cnc2c1Cl	·	·	·	·	107	·	·	·
CC(Sc1nc2ccccc2c(=O)n1C)C(=O)NC1CCCCC1C (stereo not drawn)	-3	-6	6	654	106	11	·	·
O=C(CSc1nc2ccccc2n1CC(=O)N1CCCCC1)N1CCCCC1	-3	0	-2	420	91	-7	·	·
CC(/C=C\C=C\c1ccccc1)=N\NC(=O)c1cncc(Br)c1	-2	77*	92*	155	89	0	5	8
COc1cc(C)ccc1OCc1cc(C(=O)NC2CCOCC2)no1	·	·	·	·	110	·	·	·
CCS(=O)(=O)Nc1cccc(C2=NN(C(C)=O)C(c3cccs3)C2)c1 (stereo not drawn)	-1	2	54*	165	94	0	-4	-10
COc1ccc(N(CC(=O)Nc2ccc(C)c(C)c2)S(=O)(=O)c2c(C)noc2C)cc1	7	1	-7	277	·	-8	·	·
Cc1ccc(NC(=O)CN2C(=O)NC3(CCCc4ccccc43)C2=O)c(C)c1 (stereo not drawn)	·	·	-3	·	103	·	·	·
CC(C)NC(=O)c1ccc(NC(=O)CC2SC(N3CCCCC3)=NC2=O)cc1 (stereo not drawn)	-2	-4	-11	553	104	5	·	·
Nc1nnnn1-c1cccc([N+](=O)[O-])c1	·	·	6	·	112	·	·	·
Cc1ccc(C(=O)NC(NCc2ccco2)C(Cl)(Cl)Cl)cc1 (stereo not drawn)	1	-5	55*	316	101	-3	3	-2
COc1ccc(-c2n[nH]c(=S)n2Cc2ccccc2)cc1	2	0	56*	191	92	1	-22	-7

Compound activity (PubChem)
